These results are taken from the array DNA melting data of Ke et al. (doi:10.1101/2024.01.08.574731).

Data set [1] is described as follows: folding enthalpy; higher = less favourable; fluorescence melt of hairpins on a sequencing array, two-state fit. Conditions: sodium 0.088 M. The method in brief: (§1)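 Melting temperature and folding enthalpy were derived from bootstrapped two-state fits. The fitted temperatures were raised by 9.35 °C to agree with UV melts, and four replicates were combined by inverse variance. The underlying data were Cy3 fluorescence images of library hairpins, with annealed Cy3 and quencher oligos, on a sequenced MiSeq flow cell in 50 mM Na-HEPES pH 8.0, 25 mM NaCl, taken in 2.5 °C steps up to 60 °C, normalised to pre-quench Cy3 and to control constructs.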

Data set [2] in a line: melting temperature; fluorescence melt of hairpins on a sequencing array, two-state fit, raised by 9.35 °C to match UV melts. Conditions: sodium 0.088 M. The method in brief:
as §1

Consider GCCAAGGGAAACCTTAGC ((.((((....)))).)), for which the folding enthalpy in data set [1] was -19.3 kcal/mol. Also, the Tm in data set [2] was found to be 33.2 °C.
Take GCCAAGGGAAACCTTGGC (((((((....))))))): the folding enthalpy in data set [1] is -37.5 kcal/mol. In data set [2], the Tm worked out at 68.8 °C.
In the same order, the values of GCCAATCCGAAAGGAGGC (((..(((....)))))) are -22.2 kcal/mol and 47 °C.
In the same order, the values of GCCAATGGAAACACTGGC ((((.((....)).)))) are -31.9 kcal/mol and 41.9 °C.
Consider GCCAATGGAAACATCGGC (((.(((....))).))), for which the folding enthalpy in data set [1] is -28.9 kcal/mol. Moreover, in data set [2], the Tm worked out at 44 °C.
In the same order, the values of GCCAATGGAAACATTGAC (.(((((....))))).) are -22.2 kcal/mol and 37.7 °C.
As to GCCACACCGAAAGGTGGC (((..(((....)))))), in data set [1], the folding enthalpy is -12.3 kcal/mol. In addition, the Tm in data set [2] is 55.6 °C.
In the case of GCCACAGGAAACTACGGC (((..((....))..))), the folding enthalpy in data set [1] was -30.8 kcal/mol. The Tm in data set [2] was found to be 39.5 °C.
In the same order, the values of GCCACCGAAAGGTAAGGC ((((((....)))..))) are -26.9 kcal/mol and 52.6 °C.
In the same order, the values of GCCACCGAAAGGTACGGC ((((((....)))..))) are -24.9 kcal/mol and 49 °C.
Consider GCCACCGAAAGGTATGGC ((((((....)))..))), for which the folding enthalpy in data set [1] is -36.9 kcal/mol. In data set [2], the Tm worked out at 52.8 °C.
As for GCCACCGAAAGGTCGGC ((((((....))).))), the folding enthalpy in data set [1] is -29.9 kcal/mol. In data set [2], the Tm was 59 °C.
GCCACCGAAAGGTCGGGC ((((((....)))..))): the folding enthalpy in data set [1] is -25.6 kcal/mol. The Tm in data set [2] was determined as 48 °C.
Regarding GCCACCGAAAGGTTCGGC ((((((....)))..))), the folding enthalpy in data set [1] is -16.8 kcal/mol. Also, the Tm in data set [2] is 46.5 °C.
Regarding GCCACCGAAAGGTTGGC ((((((....))).))), the folding enthalpy in data set [1] is -33.9 kcal/mol. Also, the Tm in data set [2] was 60.5 °C.
GCCACCGAAAGGTTGGGC ((((((....)))..))): the folding enthalpy in data set [1] was -20.8 kcal/mol. The Tm in data set [2] was determined as 52.6 °C.
For GCCACCGCGAAAGCGGGC (((..(((....)))))), in that order: -7.35 kcal/mol and 47.5 °C.
In the same order, the values of GCCACCGGAAACAGTGGC (((((.(....).))))) are -30.7 kcal/mol and 52.6 °C.
For GCCACCGGAAACGACGGC (((..((....))..))), the folding enthalpy in data set [1] was -24.9 kcal/mol. In addition, the Tm in data set [2] was 41.4 °C.
In the same order, the values of GCCACGCGAAAGCATTGC ((.(.((....)).).)) are -11.6 kcal/mol and 28.7 °C.
In the same order, the values of GCCACGCGAAAGCGATGC ((..(((....)))..)) are -12.7 kcal/mol and 43.3 °C.
In the case of GCCACGCGAAAGCGGAGC ((..(((....)))..)), the folding enthalpy in data set [1] is -17.1 kcal/mol. In data set [2], the Tm came out at 54.4 °C.
For GCCACGCGAAAGCTTAGC ((.(.((....)).).)), in data set [1], the folding enthalpy was -6.78 kcal/mol. In addition, the Tm in data set [2] turned out to be 30.1 °C.
For the sequence GCCAGAACGAAAGTTGGC (((..(((....)))))), the folding enthalpy in data set [1] is -35.8 kcal/mol. In addition, the Tm in data set [2] came out at 49.8 °C.
For GCCAGACCGAAAGGTGGC (((..(((....)))))), in data set [1], the folding enthalpy is -42.4 kcal/mol. The Tm in data set [2] is 53.7 °C.
As for GCCAGACGAAAGTCGGC (((.(((....)))))), the folding enthalpy in data set [1] was -27.6 kcal/mol. The Tm in data set [2] came to 66.6 °C.
In the case of GCCAGAGCGAAAGCTGGC (((..(((....)))))), in data set [1], the folding enthalpy is -31.3 kcal/mol. Further, the Tm in data set [2] worked out at 60 °C.
For GCCAGAGGAAACCCTGGC (((((.(....).))))), in that order: -41 kcal/mol and 52.4 °C.
GCCAGAGGAAACTCTGAC (.(((((....))))).): the folding enthalpy in data set [1] is -18.3 kcal/mol. Also, in data set [2], the Tm worked out at 38.6 °C.
Regarding GCCAGCGAAAGCTAAGGC ((((((....)))..))), in data set [1], the folding enthalpy is -21.2 kcal/mol. The Tm in data set [2] was determined as 53.7 °C.
In the case of GCCAGCGAAAGCTCCGGC ((((((....)))..))), in data set [1], the folding enthalpy was -19.9 kcal/mol. For the same sequence, in data set [2], the Tm turned out to be 44.5 °C.
For the sequence GCCAGGAAACTGGC (((((....))))), the folding enthalpy in data set [1] was -38.2 kcal/mol. Besides, the Tm in data set [2] turned out to be 63.2 °C.
For GCCAGGCGAAAGCAAGGC (((..((....))..))), in that order: -26.5 kcal/mol and 60.6 °C.
For the sequence GCCAGGCGAAAGCCACGC ((..(((....)))..)), the folding enthalpy in data set [1] is -13.1 kcal/mol. Besides, in data set [2], the Tm came out at 38.8 °C.
Consider GCCAGGCGAAAGCCATGC ((..(((....)))..)), for which the folding enthalpy in data set [1] is -13.6 kcal/mol. Also, the Tm in data set [2] worked out at 42.3 °C.
For GCCAGGCGAAAGCCCTGC ((..(((....)))..)), in that order: -12.4 kcal/mol and 45.1 °C.
In the same order, the values of GCCAGGCGAAAGCCGAGC ((..(((....)))..)) are -13.3 kcal/mol and 52.2 °C.
